DENV2 CPE: inhibitors of DENV2 cytopathic effect, primary screen, cell-based, plate reader, single concentration | 350,000 tested, 1.7% active | DENV2-infected cells, cytopathic effect rescue | CPE inhibition, % at 9.99 µM; in the data active = CPE inhibition above about 20%, passing the limit was not always enough; tested in BHK-21 cells;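 also: 0% = median of neutral control wells and 100% = median of positive control wells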
S100A4 inh HTS: inhibitors of S100A4-myosin IIA peptide binding, primary screen, biochemical, fluorescence polarization, TAMRA-MyoIIA peptide; inhibition, % at 10.7 µM; 360,000 tested, 0.14% active;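 active = mean inhibition of at least 70% across replicates, with every replicate also reaching that level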
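Compound dosing: one dose per compound; test system: human S100A4 monomer with TAMRA-labelled myosin IIA peptide; probe or stimulus: TAMRA-labelled myosin IIA heavy-chain peptide probe, 5 nM; medium: HEPES buffer with Ca2+, pH 7.2; schedule: 5 min incubation before reading; benchmarks: neutral control DMSO, positive control TFP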
CAL PDZ FP-1: CAL PDZ peptide-binding inhibitors, primary screen, biochemical, fluorescence polarization, Cer-tagged CAL PDZ, HTS; 330,000 tested, 0.02% active; inhibition, % at 20 µM; purified CAL PDZ, TMR-peptide fluorescence polarization, 1 h; Golgi-associated PDZ and coiled-coil motif-containing protein (Homo sapiens), Q9HD26;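 active = highest replicate inhibition of at least 40%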;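 also: plate controls were DMSO neutral control wells for no effect and unlabeled competitor peptide control wells for full effect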
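Assay system – tagged CAL PDZ protein CerCALP, purified · Timing – 1 h at RT · Compound – single point, 20 µM · Measured by – fluorescence polarization from S- and P-plane intensities, G-factor corrected · Evaluation – inhibition from polarization loss · Probe or stimulus – TMR reporter peptide T*-PRC34 · Buffer or medium – pH 7.4 phosphate-saline buffer, reducing agent, detergent, IgG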
ERAP1 HTS inh: human ERAP1 aminopeptidase inhibitors, primary screen, biochemical, single point, plate reader; recombinant ERAP1, Leu-AMC fluorescence, 60 min; AID 652197, 2013; inhibition, % at 10.7 µM; 340,000 tested, 0.15% active;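 active = mean replicate inhibition of at least 30%, or all replicates individually reaching that 30% level; inactive = mean below 30% and not every replicate reaching it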;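 also: 0% = neutral control wells and 100% = L-leucinethiol positive control wells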
Target sequence (Q9NZ08 whole entry, looked up): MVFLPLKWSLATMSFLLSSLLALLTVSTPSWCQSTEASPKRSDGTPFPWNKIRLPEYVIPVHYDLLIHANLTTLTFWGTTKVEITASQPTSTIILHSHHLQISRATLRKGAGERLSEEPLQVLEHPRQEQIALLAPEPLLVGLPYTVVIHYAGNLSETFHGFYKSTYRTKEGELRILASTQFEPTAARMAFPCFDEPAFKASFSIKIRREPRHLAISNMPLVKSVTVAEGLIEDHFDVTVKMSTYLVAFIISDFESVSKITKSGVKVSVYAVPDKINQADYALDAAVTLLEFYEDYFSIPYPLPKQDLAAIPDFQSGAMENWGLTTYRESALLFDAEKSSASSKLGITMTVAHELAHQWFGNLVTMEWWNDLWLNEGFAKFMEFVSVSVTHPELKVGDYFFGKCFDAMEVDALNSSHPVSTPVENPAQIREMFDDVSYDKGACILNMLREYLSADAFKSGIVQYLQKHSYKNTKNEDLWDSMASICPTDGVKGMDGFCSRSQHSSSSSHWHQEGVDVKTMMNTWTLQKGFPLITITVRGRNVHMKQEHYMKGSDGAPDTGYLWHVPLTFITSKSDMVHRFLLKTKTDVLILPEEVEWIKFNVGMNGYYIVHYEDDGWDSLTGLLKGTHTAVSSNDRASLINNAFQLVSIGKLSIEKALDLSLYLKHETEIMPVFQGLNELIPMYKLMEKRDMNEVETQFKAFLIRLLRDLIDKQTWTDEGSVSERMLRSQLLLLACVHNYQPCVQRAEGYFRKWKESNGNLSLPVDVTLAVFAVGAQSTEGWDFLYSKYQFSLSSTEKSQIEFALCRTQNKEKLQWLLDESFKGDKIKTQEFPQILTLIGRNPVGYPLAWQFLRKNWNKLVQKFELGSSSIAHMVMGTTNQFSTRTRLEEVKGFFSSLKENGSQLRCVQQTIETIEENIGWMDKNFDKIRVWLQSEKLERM
SIRT5 inh: SIRT5 desuccinylase inhibitors, primary screen, biochemical, fluorescence imaging, single point, set 5. NAD-dependent protein deacylase sirtuin-5, mitochondrial (Homo sapiens), Q9NXA8. Purified SirT5, succinyl-peptide AMC, trypsin-coupled fluorescence. inhibition, % at 15 µM. 330,000 tested, 1.1% active; in the data active = inhibition above about 15%
CAL PDZ FP-2: untagged CAL PDZ binding inhibitors, primary screen, biochemical, fluorescence polarization, HTS; Golgi-associated PDZ and coiled-coil motif-containing protein (Homo sapiens), Q9HD26; purified CAL PDZ, TMR-peptide fluorescence polarization, 1 h; 300,000 tested, 0.92% active; inhibition, % at 24.9 µM;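 active = mean inhibition of at least 30% with at least half of replicates also reaching 30%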;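 also: 0% = DMSO neutral control and 100% = excess unlabeled competitor peptide PRC23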
Numbers without * were called inactive; ? = inconclusive; nt = not tested or not shown. Rows were chosen to be rich in hits. Some 2.9% of all compounds tested hit in one or more screens of this group.

SMILES | DENV2 CPE | S100A4 inh HTS | CAL PDZ FP-1 | ERAP1 HTS inh | SIRT5 inh | CAL PDZ FP-2
O=C(CCN1CCCCC1)N[C@@H]1CC[C@H](CCNS(=O)(=O)c2ccc(Cl)cc2)O[C@H]1CO | -2 | 1 | nt | 0 | 2 | nt
COc1ccc(CNC(=O)c2cc(=O)c3ccc(C)c(C)c3o2)cc1 | 9 | -10 | 0 | 0 | -3 | -5
C[C@H](CO)N1C[C@H](C)[C@@H](CN(C)C(=O)Nc2cccc(F)c2)Oc2ncc(C3=CCCCC3)cc2C1=O | 20* | 3 | nt | -2 | 3 | nt
C[C@H](CO)N1C[C@H](C)[C@@H](CN(C)S(=O)(=O)c2cccs2)OCCCC[C@H](C)Oc2ccc(NS(=O)(=O)c3ccc(Cl)cc3)cc2C1=O | 13 | -10 | nt | -1 | -1 | nt
COCC(=O)N(C)C[C@@H]1Oc2ncc(-c3ccccc3F)cc2C(=O)N([C@H](C)CO)C[C@H]1C | 3 | 3 | nt | 0 | -4 | nt
CCN(C[C@@H]1N[C@@H](CO)[C@H]1c1ccc(-c2ccccc2)cc1)C(=O)COC | 24* | 4 | nt | -6 | 8 | nt
C=CCn1c(NC(=O)c2ccco2)nc2ccccc21 | -5 | 2 | 61* | -2 | 0 | 94*
CO[C@H]1CC[C@@H]2CCOc3c(C#N)cccc3C(=O)N(C)C[C@@H](C)C(=O)N(C)C[C@@H]1O2 | 1 | 3 | nt | 2 | 0 | nt
C[C@H]1CN([C@@H](C)CO)S(=O)(=O)c2ccc(C3=CCCCC3)cc2O[C@@H]1CN(C)C(=O)Cc1ccccc1 | 2 | -8 | nt | 0 | 15* | nt
O=C(C[C@@H]1C=C[C@H](NC(=O)C2CCOCC2)[C@@H](CO)O1)NCC1CC1 | 7 | -1 | nt | -1 | -2 | nt
C[C@@H]1CN([C@@H](C)CO)C(=O)c2cc(NS(=O)(=O)c3ccccc3)ccc2O[C@@H](C)CCCCO[C@@H]1CN(C)S(=O)(=O)c1ccccc1 | -5 | -17 | nt | -2 | 17* | nt
CCCN(C)C[C@@H]1OCc2cn(nn2)CCCC(=O)N([C@H](C)CO)C[C@@H]1C | 1 | 3 | nt | 2 | 9 | nt
COc1cccc(NC(=O)N2CC(=O)N3[C@H](CO)[C@H](c4ccc(Br)cc4)[C@H]3C2)c1 | 2 | -7 | nt | 0 | 1 | nt
Fc1cccc(Cc2c(-c3ccccc3)nc3ccc(Cl)cn23)c1 | -8 | 0 | nt | -2 | -5 | nt
Cc1cc(C)nc(S/C=C/C(=O)c2ccccc2F)n1 | 0 | 1 | 0 | -1 | -3 | 80*
CCS(=O)(=O)N1CCC2(CC1)CN(C(=O)Nc1cccc(F)c1)[C@H](CO)c1c2c2ccc(OC)cc2n1C | 8 | -1 | nt | 6 | 4 | nt
O=C(c1cccnc1)C1Cc2ccccc2C1=O (centres undefined) | 49* | -2 | -1 | 8 | 0 | -9
COC(=O)c1ccc2nc(-c3ccccc3)c(Cc3ccc(C)cc3)n2c1 | 4 | -6 | nt | 0 | -6 | nt
O=C(CN1CCC(n2nnc3cc(C(F)(F)F)ccc32)CC1)Nc1ccc2c(c1)OCCO2 | nt | nt | 0 | nt | nt | 49*
C[C@@H]1CCCCO[C@@H](CN(C)C(=O)Nc2cccc3ccccc23)[C@@H](C)CN([C@H](C)CO)C(=O)c2cc(NS(=O)(=O)c3cccs3)ccc2O1 | -1 | ? | nt | 0 | 6 | nt
COc1ccc(NC(=O)N2C[C@@H](O)COC[C@@H]3O[C@H](CC(=O)NC4Cc5ccccc5C4)CC[C@H]32)cc1 | 100* | 7 | nt | 0 | -3 | nt
C[C@H](CO)N1C[C@H](C)[C@H](CN(C)CC2CCCCC2)OCCCC[C@H](C)Oc2ccc(NC(=O)C3CCCCC3)cc2C1=O | 23* | -11 | nt | 2 | -1 | nt
Cn1cc(/C=C/c2cc[n+](C)cc2)c2cc(Cl)ccc21 | 12 | -8 | 0 | 13 | -7 | 14
O=C(C1CCCC1)N1CC2(C1)[C@H](c1ccccc1)[C@@H](CO)N2Cc1ccc(Cl)cc1 | 3 | 14 | nt | 0 | 31* | nt
C[C@@H]1CCCCO[C@@H](CN(C)C(=O)Nc2cccc3ccccc23)[C@@H](C)CN([C@H](C)CO)C(=O)c2cc(NS(=O)(=O)c3ccc(Cl)cc3)ccc2O1 | 5 | 10 | nt | 2 | 8 | nt
SMILES | DENV2 CPE | S100A4 inh HTS | CAL PDZ FP-1 | ERAP1 HTS inh | SIRT5 inh | CAL PDZ FP-2
O=C(C[C@@H]1C[C@@H]2c3cc(NC(=O)Nc4ccc(C(F)(F)F)cc4)ccc3O[C@@H]2[C@H](CO)O1)NCc1cccnc1 | -6 | 0 | nt | 1 | -3 | nt
CCCS(=O)(=O)c1nc(S(=O)(=O)c2ccc(C)cc2)c(N2CCC3(CC2)OCCO3)s1 | -3 | 4 | -1 | 2 | 0 | 57*
CO[C@@H]1CN(C)C(=O)c2ccc(NC(=O)C3CC3)cc2OC[C@H](C)N(CCc2ccccc2)C[C@H]1C | 17 | -16 | nt | 1 | 3 | nt
C[C@@H]1CN([C@@H](C)CO)C(=O)c2cc(-c3ccc(C#N)cc3)cnc2O[C@@H]1CN(C)C(=O)Nc1ccc(C(F)(F)F)cc1 | ? | 4 | nt | 3 | 7 | nt
C[C@H]1CN([C@@H](C)CO)C(=O)Cc2cc(NC(=O)Cn3cnnn3)ccc2O[C@H]1CN(C)Cc1ccccc1 | -5 | -4 | nt | -1 | -1 | nt
Cc1cc(C)c(/C=N/NC(=O)c2nnn(-c3nonc3N)c2CN2CCC(C)CC2)c(C)c1 | 6 | 3 | -1 | 1 | -1 | 38*
COc1ccc(CN(C)C[C@H]2Oc3ccc(NC(=O)Cc4ccccc4)cc3CC(=O)N([C@H](C)CO)C[C@@H]2C)cc1 | 19 | 0 | nt | 0 | 8 | nt
COCC(=O)Nc1ccc2c(c1)[C@H]1C[C@@H](CC(=O)NCc3cc(F)ccc3F)O[C@@H](CO)[C@H]1O2 | 38* | nt | nt | nt | nt | nt
Cc1cc(C=O)c(C)n1-c1cccc(C(=O)O)c1 | -5 | -7 | 0 | 2 | 4 | -3
Cc1cccc(C)c1OCC(=O)NNC(=O)CCCn1c(=O)oc2ccccc21 | 45* | 20 | -1 | 4 | 2 | 5
CCCc1c(C(=O)OCC)[nH]c2c1C(=O)CCC2 | 1 | 11 | 0 | 1 | 29* | 1
CC(C)CCNC(=O)C1CC(c2ccccc2C(F)(F)F)=NO1 (centres undefined) | 35* | 0 | 0 | 0 | nt | -4
CCOC(=O)CCCCCC(=O)Nc1ccc2c(c1)C(=O)N([C@H](C)CO)C[C@@H](C)[C@@H](CN(C)S(=O)(=O)c1ccc(C)cc1)OCCCC[C@H](C)O2 | ? | -2 | nt | nt | 21* | nt
COc1ccc(S(=O)(=O)N(C)C[C@H]2OCCCC[C@H](C)Oc3ccc(NC(=O)CCCN(C)C)cc3C(=O)N([C@H](C)CO)C[C@H]2C)cc1 | 38* | -6 | nt | -1 | -4 | nt
COc1ccc(N2CCN(c3cc(C(=O)NC4CCCCC4)ncn3)CC2)cc1OC | 22* | -2 | nt | -1 | -2 | nt
CC(=O)N(C[C@H]1N[C@H](CO)[C@H]1c1ccc(-c2ccc(F)cc2)cc1)C(C)C | 64* | 6 | nt | -1 | -1 | nt
